# Data reported in ChEMBL document CHEMBL1157465, “Design, synthesis, and biological evaluation of novel 3-aryl-4-(1H-indole-3yl)-1,5-dihydro-2H-pyrrole-2-ones as vascular endothelial growth factor receptor (VEGF-R) inhibitors” (J Med Chem, 2008).
# Legend:
# [1] = biological target: T1, Serine/threonine-protein kinase PLK4 (Homo sapiens, UniProt O00444); test: Inhibition of human recombinant SAK
# T1 sequence (O00444 whole entry): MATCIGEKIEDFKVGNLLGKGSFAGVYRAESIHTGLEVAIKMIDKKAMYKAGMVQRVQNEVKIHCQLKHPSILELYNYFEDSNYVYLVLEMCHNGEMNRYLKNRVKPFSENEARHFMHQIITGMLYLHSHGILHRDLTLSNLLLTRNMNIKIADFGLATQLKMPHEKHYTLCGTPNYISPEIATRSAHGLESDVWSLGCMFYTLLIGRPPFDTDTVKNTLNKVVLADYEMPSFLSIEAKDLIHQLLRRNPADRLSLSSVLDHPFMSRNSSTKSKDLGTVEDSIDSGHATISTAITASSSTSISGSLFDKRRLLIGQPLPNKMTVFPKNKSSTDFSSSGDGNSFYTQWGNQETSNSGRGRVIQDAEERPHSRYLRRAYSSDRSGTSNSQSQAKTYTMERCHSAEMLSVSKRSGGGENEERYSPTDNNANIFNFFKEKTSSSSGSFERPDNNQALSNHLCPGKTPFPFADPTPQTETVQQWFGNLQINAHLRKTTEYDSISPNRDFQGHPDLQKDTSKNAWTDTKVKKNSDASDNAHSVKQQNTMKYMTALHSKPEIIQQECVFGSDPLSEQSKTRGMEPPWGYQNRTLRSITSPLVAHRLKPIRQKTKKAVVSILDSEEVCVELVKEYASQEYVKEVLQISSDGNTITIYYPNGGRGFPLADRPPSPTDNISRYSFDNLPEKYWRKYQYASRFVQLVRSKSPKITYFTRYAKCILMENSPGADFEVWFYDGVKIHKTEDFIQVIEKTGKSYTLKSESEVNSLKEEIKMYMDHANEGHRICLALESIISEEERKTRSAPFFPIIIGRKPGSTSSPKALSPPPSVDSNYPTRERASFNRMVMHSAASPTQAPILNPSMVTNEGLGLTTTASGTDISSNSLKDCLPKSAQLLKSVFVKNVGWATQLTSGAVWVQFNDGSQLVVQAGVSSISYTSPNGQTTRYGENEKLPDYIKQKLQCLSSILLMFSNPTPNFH
# Method in brief: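 Human kinase expressed from cDNA in Sf9 cells (baculovirus) as GST- or His-tagged protein, affinity-purified. 10 compound concentrations, 1% DMSO final, 30 °C for 80 min. Stopped with H₃PO₄, 33P incorporation counted, IC50 derived.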
# [2] = biological target: Vascular endothelial growth factor receptor 3 (Homo sapiens, UniProt P35916); test: Inhibition of human recombinant VEGFR3
# Method in brief: (§1)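 Recombinant human tyrosine kinases (EPHB4, TIE2, VEGF-R2, VEGF-R3), expressed in Sf9 insect cells as GST- or His-fusions, with poly(Glu,Tyr) 4:1 as substrate. Conditions: 1 µM [γ-33P]ATP, pH 7.5 HEPES buffer with Mg/Mn, DTT and vanadate, 30 °C for 80 min, 1% DMSO. Ten concentrations were tested and IC50 came from scintillation counting of incorporated 33P.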
# Angiopoietin-1 receptor = Angiopoietin-1 receptor (Homo sapiens, UniProt Q02763); test: Inhibition of human recombinant TIE2; method in brief: as §1
# [3] = biological target: Vascular endothelial growth factor receptor 2 (Homo sapiens, UniProt P35968); test: Inhibition of human recombinant VEGFR2; method in brief: as §1
# [4] = biological target: T2, Receptor-type tyrosine-protein kinase FLT3 (Homo sapiens, UniProt P36888); test: Inhibition of human recombinant FLT3
# T2 sequence (P36888 whole entry): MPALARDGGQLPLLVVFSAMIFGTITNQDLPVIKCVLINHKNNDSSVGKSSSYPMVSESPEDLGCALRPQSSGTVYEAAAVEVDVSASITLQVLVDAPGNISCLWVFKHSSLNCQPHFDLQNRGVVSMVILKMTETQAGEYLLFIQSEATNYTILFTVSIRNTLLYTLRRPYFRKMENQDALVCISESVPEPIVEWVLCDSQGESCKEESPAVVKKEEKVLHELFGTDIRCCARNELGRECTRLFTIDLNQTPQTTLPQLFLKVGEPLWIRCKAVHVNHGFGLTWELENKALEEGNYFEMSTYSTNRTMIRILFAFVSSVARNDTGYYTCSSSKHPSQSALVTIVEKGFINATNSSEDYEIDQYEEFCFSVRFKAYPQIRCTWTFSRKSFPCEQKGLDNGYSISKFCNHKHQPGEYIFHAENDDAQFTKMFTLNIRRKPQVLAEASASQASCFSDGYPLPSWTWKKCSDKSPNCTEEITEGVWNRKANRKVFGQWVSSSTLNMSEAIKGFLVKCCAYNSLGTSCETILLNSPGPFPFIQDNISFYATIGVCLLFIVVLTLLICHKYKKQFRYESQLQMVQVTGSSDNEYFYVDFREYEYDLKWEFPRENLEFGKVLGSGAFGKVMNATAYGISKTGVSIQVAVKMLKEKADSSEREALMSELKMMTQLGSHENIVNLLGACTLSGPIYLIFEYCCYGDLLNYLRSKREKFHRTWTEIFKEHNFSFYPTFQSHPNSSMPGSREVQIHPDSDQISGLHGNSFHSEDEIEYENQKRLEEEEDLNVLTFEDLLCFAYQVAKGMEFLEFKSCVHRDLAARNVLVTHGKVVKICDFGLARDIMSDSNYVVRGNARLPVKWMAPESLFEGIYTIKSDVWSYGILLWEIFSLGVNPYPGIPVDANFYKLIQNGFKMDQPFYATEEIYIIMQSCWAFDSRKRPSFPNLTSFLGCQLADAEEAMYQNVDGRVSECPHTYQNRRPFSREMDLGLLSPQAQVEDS
# Method in brief: (§2)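 Human kinases expressed in Sf9 cells via baculovirus as GST or His fusions and affinity purified. 33PanQinase assay in 60 mM HEPES-NaOH pH 7.5, 3 mM MgCl2, 3 mM MnCl2, 3 µM orthovanadate, 1.2 mM DTT, 1 µM [γ-33P]ATP, 1% DMSO; 30 °C, 80 min. Substrates: poly(Glu,Tyr) 4:1 for ERBB2, IGF1-R and SRC; poly(Ala,Glu,Lys,Tyr) 6:2:5:1 for FLT3. IC50 from 10 concentrations by scintillation counting.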
# [5] = biological target: Proto-oncogene tyrosine-protein kinase Src (Homo sapiens, UniProt P12931); test: Inhibition of human recombinant SRC; method in brief: as §2
# [6] = biological target: T3, NUAK family SNF1-like kinase 1 (Homo sapiens, UniProt O60285); test: Inhibition of human recombinant ARK5
# T3 sequence (O60285 whole entry): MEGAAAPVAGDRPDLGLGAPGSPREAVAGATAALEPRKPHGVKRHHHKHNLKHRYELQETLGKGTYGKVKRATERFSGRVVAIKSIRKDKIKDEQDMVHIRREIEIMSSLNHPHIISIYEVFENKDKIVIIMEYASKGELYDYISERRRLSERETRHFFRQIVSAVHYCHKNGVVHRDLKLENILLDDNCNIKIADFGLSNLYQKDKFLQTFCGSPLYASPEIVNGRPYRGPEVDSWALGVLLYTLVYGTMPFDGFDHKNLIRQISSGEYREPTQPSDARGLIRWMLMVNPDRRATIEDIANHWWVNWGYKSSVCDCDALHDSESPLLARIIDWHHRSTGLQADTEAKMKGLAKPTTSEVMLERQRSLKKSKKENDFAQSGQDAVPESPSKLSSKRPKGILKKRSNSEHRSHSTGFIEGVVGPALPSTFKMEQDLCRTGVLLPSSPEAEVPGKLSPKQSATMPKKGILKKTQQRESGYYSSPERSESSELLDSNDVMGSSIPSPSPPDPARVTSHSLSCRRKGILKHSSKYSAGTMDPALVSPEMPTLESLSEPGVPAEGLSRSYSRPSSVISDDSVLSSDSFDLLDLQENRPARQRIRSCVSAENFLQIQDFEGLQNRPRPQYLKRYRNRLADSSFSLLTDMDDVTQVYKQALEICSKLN
# Method in brief: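 Human ARK5 made in Sf9 cells by baculovirus (GST- or His-tagged, affinity-purified) and read by autophosphorylation in a 33PanQinase radiometric assay. Buffer: 60 mM HEPES-NaOH pH 7.5, 3 mM MgCl2, 3 mM MnCl2, 3 µM orthovanadate, 1.2 mM DTT, PEG20000 and 1 µM [γ-33P]ATP.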
# Homo sapiens = organism: Homo sapiens; test: Antiangiogenic activity in VEGF-induced HLMEC assessed as sprouts per bead at 1.3 uM after 24 hrs by sprouting assay; assay type: functional
# Method in brief: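 HLMEC seeded on cytodex-3 microcarrier beads and embedded in 3D fibrinogen gel with 20 ng/mL VEGF plus compound at a final 1.3 or 2.6 µM (from 1 mM DMSO stock). Gel polymerised with 0.65 U/mL thrombin and overlaid with MCDB131, 5% FCS, 5% human serum and 200 U/mL Trasylol. Negative control: gel without growth factors. After 24 h, fixed in 1% PFA; sprouts per 50 beads counted microscopically. Triplicates per condition, n = 9 experiments.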
# Aurora kinase B = Aurora kinase B (Homo sapiens, UniProt Q96GD4); test: Inhibition of human recombinant Aurora B
# Method in brief: (§3)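 Aurora-A or Aurora-B, human cDNA expressed in Sf9 cells as tagged recombinant protein, phosphorylating Tetra(LRRWSLG). Reactions used 60 mM HEPES pH 7.5, Mg2+/Mn2+ (3 mM each), 1.2 mM DTT, vanadate and 1 µM [γ-33P]ATP, ran 80 min at 30 °C and were stopped with 2% H3PO4.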
# [7] = biological target: Receptor tyrosine-protein kinase erbB-2 (Homo sapiens, UniProt P04626); test: Inhibition of human recombinant ERBB2; method in brief: as §2
# [8] = biological target: Cyclin-dependent kinase 2 (Homo sapiens, UniProt P24941); test: Inhibition of human recombinant CDK2/cyclin A
# Method in brief: (§4)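 Human kinases expressed in Sf9 cells by baculovirus as GST or His fusions and affinity purified. Radiometric 33PanQinase assay: 60 mM HEPES-NaOH pH 7.5, 3 mM MgCl2, 3 mM MnCl2, 3 µM orthovanadate, 1.2 mM DTT, 1 µM [γ-33P]ATP, 50-400 ng enzyme, 1% DMSO; 30 °C, 80 min. Substrates: B-Raf-VE, MEK1 KM; CDK2/CycA, histone H1; CK2-A1, casein; COT, autophosphorylation. IC50 from 10 concentrations; 33Pi incorporation by scintillation.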
# Focal adhesion kinase 1 = Focal adhesion kinase 1 (Homo sapiens, UniProt Q05397); test: Inhibition of human recombinant FAK
# Insulin receptor = Insulin receptor (Homo sapiens, UniProt P06213); test: Inhibition of human recombinant INS-R
# Aurora kinase A = biological target: T4, Aurora kinase A (Homo sapiens, UniProt O14965); test: Inhibition of human recombinant Aurora A; method in brief: as §3
# T4 sequence (O14965 whole entry): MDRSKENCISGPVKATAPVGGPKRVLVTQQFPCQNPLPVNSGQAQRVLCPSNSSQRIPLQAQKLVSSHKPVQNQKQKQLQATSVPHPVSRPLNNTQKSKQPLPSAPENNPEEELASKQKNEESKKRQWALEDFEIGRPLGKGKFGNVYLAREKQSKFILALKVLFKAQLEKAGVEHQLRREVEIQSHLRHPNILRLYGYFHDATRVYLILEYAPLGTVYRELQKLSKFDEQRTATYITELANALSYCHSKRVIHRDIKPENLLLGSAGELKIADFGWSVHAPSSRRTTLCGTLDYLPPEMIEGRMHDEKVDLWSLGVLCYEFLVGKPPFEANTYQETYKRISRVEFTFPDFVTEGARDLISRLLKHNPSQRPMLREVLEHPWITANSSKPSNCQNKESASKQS
# [9] = biological target: Mitogen-activated protein kinase kinase kinase 8 (Homo sapiens, UniProt P41279); test: Inhibition of human recombinant COT; method in brief: as §4
# [10] = biological target: Cyclin-dependent kinase 4/cyclin D1 (Homo sapiens, UniProt P11802); test: Inhibition of human recombinant CDK4/cyclin D1; assay type: protein-complex assay
# Method in brief: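 CDK4/CycD1 (human, baculovirus/Sf9, affinity-purified) with Rb-CTF as substrate. The radiometric FlashPlate assay held 1 µM [γ-33P]ATP in HEPES-NaOH pH 7.5 with 3 mM MgCl2 and 3 mM MnCl2.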
# Vascular endothelial growth factor receptor 3, sequence (P35916 whole entry, the tested form may be a part): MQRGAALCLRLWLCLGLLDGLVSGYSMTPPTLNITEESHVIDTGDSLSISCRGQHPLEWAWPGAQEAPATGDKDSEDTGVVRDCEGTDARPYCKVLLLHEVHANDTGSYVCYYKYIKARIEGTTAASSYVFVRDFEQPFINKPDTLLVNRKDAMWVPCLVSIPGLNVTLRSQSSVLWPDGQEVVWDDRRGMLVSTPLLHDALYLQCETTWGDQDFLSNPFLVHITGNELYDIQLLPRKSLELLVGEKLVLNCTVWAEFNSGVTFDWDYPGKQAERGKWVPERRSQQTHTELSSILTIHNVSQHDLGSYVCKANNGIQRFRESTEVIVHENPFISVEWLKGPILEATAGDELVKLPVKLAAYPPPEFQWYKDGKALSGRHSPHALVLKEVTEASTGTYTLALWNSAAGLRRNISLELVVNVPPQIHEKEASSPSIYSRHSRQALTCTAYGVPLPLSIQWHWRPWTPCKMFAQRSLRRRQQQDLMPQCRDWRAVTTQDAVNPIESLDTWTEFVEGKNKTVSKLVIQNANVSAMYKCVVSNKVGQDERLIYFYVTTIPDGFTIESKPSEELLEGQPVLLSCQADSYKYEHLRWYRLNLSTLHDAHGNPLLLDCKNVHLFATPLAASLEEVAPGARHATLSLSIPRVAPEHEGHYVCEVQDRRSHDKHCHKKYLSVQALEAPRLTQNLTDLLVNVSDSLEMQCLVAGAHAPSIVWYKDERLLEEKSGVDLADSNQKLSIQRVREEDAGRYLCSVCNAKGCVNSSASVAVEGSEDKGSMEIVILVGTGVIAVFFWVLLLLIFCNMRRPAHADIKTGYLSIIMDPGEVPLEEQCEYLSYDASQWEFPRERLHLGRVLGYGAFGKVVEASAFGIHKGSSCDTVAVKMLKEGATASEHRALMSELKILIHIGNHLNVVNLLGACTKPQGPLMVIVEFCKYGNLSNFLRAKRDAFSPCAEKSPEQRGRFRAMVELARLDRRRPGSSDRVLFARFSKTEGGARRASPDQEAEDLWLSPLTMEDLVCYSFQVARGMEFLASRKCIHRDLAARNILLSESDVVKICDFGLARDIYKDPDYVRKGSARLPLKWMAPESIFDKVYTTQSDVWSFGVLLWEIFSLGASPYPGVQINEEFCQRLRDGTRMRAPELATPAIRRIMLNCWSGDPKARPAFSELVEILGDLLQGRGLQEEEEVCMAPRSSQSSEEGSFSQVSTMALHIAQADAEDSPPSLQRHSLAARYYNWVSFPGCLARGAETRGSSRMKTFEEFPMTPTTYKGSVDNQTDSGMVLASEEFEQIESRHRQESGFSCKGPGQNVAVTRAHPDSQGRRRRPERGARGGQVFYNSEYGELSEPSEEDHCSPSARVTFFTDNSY
# Vascular endothelial growth factor receptor 2, sequence (P35968 whole entry): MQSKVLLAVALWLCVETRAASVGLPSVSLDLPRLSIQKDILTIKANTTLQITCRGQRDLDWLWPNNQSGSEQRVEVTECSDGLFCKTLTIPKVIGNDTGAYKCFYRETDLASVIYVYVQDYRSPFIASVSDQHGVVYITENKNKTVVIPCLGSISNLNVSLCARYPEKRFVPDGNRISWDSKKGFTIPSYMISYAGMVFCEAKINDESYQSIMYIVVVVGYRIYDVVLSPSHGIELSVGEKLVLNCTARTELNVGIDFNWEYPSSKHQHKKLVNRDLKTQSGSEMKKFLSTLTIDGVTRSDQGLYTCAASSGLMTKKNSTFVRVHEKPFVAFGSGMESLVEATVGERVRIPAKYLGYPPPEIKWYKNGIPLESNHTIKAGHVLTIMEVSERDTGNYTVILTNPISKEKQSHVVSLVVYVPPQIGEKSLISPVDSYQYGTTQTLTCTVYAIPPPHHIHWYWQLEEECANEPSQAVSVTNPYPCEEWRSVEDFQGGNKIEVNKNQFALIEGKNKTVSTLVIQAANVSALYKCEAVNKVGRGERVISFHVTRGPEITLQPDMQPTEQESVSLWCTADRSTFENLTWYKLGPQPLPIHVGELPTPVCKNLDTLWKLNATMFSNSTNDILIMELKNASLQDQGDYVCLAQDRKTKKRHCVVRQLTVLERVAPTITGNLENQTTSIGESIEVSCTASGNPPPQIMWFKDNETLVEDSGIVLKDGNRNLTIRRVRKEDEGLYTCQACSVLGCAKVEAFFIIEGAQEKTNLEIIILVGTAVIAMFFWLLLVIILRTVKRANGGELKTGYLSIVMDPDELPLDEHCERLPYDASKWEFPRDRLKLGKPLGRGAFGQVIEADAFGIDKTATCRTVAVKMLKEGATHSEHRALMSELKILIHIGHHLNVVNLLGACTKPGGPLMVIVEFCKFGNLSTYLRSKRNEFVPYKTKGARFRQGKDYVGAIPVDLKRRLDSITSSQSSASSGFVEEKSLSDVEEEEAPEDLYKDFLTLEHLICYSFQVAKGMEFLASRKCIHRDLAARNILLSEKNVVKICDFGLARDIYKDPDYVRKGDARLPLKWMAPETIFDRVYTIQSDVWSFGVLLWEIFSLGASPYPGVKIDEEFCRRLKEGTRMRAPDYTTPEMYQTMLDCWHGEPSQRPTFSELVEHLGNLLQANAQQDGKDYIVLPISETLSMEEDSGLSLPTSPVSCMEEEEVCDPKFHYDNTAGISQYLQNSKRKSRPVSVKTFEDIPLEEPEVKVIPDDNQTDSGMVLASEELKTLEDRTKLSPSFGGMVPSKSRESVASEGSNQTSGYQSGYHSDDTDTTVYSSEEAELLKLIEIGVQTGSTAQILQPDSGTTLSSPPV
# Angiopoietin-1 receptor, sequence (Q02763 whole entry): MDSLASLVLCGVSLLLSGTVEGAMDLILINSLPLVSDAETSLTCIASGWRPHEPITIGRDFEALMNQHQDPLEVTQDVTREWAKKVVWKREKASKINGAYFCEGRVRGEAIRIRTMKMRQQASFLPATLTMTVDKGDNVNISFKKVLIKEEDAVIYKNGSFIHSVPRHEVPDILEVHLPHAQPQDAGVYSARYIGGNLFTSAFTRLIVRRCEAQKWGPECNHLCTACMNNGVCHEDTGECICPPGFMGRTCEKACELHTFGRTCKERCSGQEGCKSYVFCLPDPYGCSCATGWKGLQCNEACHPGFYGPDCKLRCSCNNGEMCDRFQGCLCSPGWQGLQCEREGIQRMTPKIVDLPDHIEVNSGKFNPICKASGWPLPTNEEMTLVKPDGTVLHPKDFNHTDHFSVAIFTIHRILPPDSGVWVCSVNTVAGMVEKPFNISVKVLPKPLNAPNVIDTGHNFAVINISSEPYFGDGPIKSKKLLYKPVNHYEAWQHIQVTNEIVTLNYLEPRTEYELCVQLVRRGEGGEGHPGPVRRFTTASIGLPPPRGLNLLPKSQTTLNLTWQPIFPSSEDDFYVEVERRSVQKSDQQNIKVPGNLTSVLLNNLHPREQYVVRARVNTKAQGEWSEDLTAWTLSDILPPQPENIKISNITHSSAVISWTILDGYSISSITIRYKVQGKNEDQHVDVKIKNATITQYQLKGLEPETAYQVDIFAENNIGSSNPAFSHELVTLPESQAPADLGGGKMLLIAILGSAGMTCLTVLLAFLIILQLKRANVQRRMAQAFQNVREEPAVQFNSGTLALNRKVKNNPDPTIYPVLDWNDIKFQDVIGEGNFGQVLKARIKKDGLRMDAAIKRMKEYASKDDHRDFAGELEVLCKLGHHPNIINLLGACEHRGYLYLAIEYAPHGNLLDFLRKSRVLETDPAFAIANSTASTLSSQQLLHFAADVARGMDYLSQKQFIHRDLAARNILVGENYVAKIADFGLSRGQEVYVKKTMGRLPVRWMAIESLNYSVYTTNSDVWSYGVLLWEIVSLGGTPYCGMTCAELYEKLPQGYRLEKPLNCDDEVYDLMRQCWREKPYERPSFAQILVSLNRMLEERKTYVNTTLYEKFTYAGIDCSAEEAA
# Focal adhesion kinase 1, sequence (Q05397 whole entry): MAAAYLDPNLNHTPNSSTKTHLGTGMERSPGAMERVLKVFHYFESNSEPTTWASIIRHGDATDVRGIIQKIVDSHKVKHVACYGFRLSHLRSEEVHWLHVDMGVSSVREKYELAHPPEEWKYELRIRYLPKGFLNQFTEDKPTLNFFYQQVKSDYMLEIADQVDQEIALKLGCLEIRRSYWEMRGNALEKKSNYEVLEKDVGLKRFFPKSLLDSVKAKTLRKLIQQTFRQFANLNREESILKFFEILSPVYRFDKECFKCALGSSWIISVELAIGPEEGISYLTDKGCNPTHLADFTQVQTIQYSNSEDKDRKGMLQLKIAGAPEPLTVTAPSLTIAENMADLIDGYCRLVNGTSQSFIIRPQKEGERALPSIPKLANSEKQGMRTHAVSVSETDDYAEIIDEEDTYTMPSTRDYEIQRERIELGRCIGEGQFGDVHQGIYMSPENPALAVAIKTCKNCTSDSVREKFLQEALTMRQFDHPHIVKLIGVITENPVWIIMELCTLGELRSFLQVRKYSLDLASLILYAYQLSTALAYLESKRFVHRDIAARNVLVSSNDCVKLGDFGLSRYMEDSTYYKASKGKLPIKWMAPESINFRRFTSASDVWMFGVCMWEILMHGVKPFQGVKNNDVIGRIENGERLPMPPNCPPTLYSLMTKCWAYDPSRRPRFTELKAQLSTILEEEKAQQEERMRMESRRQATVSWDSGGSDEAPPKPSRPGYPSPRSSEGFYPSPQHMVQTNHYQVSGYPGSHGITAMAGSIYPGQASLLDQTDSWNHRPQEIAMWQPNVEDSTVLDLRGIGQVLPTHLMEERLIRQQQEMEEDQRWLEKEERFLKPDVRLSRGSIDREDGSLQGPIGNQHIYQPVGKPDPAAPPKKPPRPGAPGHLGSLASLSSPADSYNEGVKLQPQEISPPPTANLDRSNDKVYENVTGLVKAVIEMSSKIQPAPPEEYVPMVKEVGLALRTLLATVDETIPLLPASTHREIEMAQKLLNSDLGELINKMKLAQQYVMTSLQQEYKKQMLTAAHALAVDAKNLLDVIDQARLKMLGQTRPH
Structure (SMILES),IC50 [1] [µM],IC50 [2] [µM],IC50 (Angiopoietin-1 receptor) [µM],IC50 [3] [µM],IC50 [4] [µM],IC50 [5] [µM],IC50 [6] [µM],inhibition (Homo sapiens) [%],IC50 (Aurora kinase B) [µM],IC50 [7] [µM],IC50 [8] [µM],IC50 (Focal adhesion kinase 1) [µM],IC50 (Insulin receptor) [µM],IC50 (Aurora kinase A) [µM],IC50 [9] [µM],IC50 [10] [µM]
COc1cc(C2=C(c3cn(CC4COC(C)(C)O4)c4ccccc34)CNC2=O)cc(OC)c1OC (configuration not stated),23,3.2,31,8,,,,,,,,,,,,
COc1cc(C2=C(c3c[nH]c4ccccc34)C(O)NC2=O)cc(OC)c1OC (configuration not stated),,3.4,,5.9,44,,,,,,,,,,,
COc1ccc(C2=C(c3cn(C)c4ccccc34)C(=O)NC2)cc1,46,18,48,31,14,39,3.6,,,,,,,,,
COc1cc(C2=C(c3cn(COc4ccccc4)c4ccccc34)CNC2=O)cc(OC)c1OC,9,2.5,1.7,1.5,,,,41,20,37,20,43,44,6.5,40,44
